# Like-named read-outs stand apart in the source and are kept apart here.
# System: East Asian patients with advanced nonhematologic malignancies
# Format: in vivo, human
# How it was run: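 AEs were graded by NCI CTCAE v4.03 in all patients receiving ≥ 1 oral dose, given once daily or once weekly in 28-day cycles for up to 12 months. Follow-up lasted 30 days after the last dose. Entry required ECOG 0–1, fasting glucose ≤ 130 mg/dL and triglycerides ≤ 300 mg/dL. Summaries were descriptive.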
# [1] = QD dose escalation 2 mg (n = 3)
# [2] = QD dose escalation 3 mg (n = 6)
# [3] = QD dose escalation 4 mg (n = 7)
# [4] = QD dose escalation + expansion 3 mg (n = 12)
compound,measurement,setting,value
CC(C)n1nc(-c2ccc3oc(N)nc3c2)c2c(N)ncnc21 [sapanisertib],Tolerability,"East Asian patients, QD and QW",generally well-tolerated
same,AE decreased appetite,QD arm,50%
same,AE nausea,QD arm,50%
same,Treatment-related AE decreased appetite,QD arm,45%
same,Treatment-related AE nausea,QD arm,50%
same,Discontinued treatment due to AEs,"QD arm (myocardial infarction, diarrhea and gastrointestinal inflammation, rash maculo-papular)",three
same,AEs resulting in discontinuation,[1],1 (33) n (%)
same,AEs resulting in dose interruption,[1],1 (33) n (%)
same,AEs resulting in dose reduction,[1],0 n (%)
same,Any AE,[1],3 (100) n (%)
same,Any grade ≥ 3 AE,[1],1 (33) n (%)
same,On-study deaths,[1],0 n (%)
same,SAEs,[1],0 n (%)
same,Treatment-related AE,[1],3 (100) n (%)
same,Treatment-related SAEs,[1],0 n (%)
same,Treatment-related grade ≥ 3 AE,[1],1 (33) n (%)
same,AEs resulting in discontinuation,[2],0 n (%)
same,AEs resulting in dose interruption,[2],5 (83) n (%)
same,AEs resulting in dose reduction,[2],0 n (%)
same,Any AE,[2],6 (100) n (%)
same,Any grade ≥ 3 AE,[2],2 (33) n (%)
same,On-study deaths,[2],0 n (%)
same,SAEs,[2],2 (33) n (%)
same,Treatment-related AE,[2],6 (100) n (%)
same,Treatment-related SAEs,[2],0 n (%)
same,Treatment-related grade ≥ 3 AE,[2],0 n (%)
same,AEs resulting in discontinuation,[3],2 (29) n (%)
same,AEs resulting in dose interruption,[3],6 (86) n (%)
same,AEs resulting in dose reduction,[3],3 (43) n (%)
same,Any AE,[3],7 (100) n (%)
same,Any grade ≥ 3 AE,[3],6 (86) n (%)
same,On-study deaths,[3],0 n (%)
same,SAEs,[3],3 (43) n (%)
same,Treatment-related AE,[3],7 (100) n (%)
same,Treatment-related SAEs,[3],2 (29) n (%)
same,Treatment-related grade ≥ 3 AE,[3],6 (86) n (%)
same,AEs resulting in discontinuation,[4],0 n (%)
same,AEs resulting in dose interruption,[4],8 (67) n (%)
same,AEs resulting in dose reduction,[4],1 (8) n (%)
same,Any AE,[4],12 (100) n (%)
same,Any grade ≥ 3 AE,[4],7 (58) n (%)
same,On-study deaths,[4],0 n (%)
same,SAEs,[4],3 (25) n (%)
same,Treatment-related AE,[4],12 (100) n (%)
same,Treatment-related SAEs,[4],0 n (%)
same,Treatment-related grade ≥ 3 AE,[4],3 (25) n (%)
same,AEs resulting in discontinuation,QD dose expansion 3 mg (n = 6),0 n (%)
same,AEs resulting in dose interruption,QD dose expansion 3 mg (n = 6),3 (50) n (%)
same,AEs resulting in dose reduction,QD dose expansion 3 mg (n = 6),1 (17) n (%)
same,Any AE,QD dose expansion 3 mg (n = 6),6 (100) n (%)
same,Any grade ≥ 3 AE,QD dose expansion 3 mg (n = 6),5 (83) n (%)
same,On-study deaths,QD dose expansion 3 mg (n = 6),0 n (%)
same,SAEs,QD dose expansion 3 mg (n = 6),1 (17) n (%)
same,Treatment-related AE,QD dose expansion 3 mg (n = 6),6 (100) n (%)
same,Treatment-related SAEs,QD dose expansion 3 mg (n = 6),0 n (%)
same,Treatment-related grade ≥ 3 AE,QD dose expansion 3 mg (n = 6),3 (50) n (%)
same,AE by preferred term: Abdominal pain,QD dosing n = 22,3 (14) n (%)
same,AE by preferred term: Alanine aminotransferase increased,QD dosing n = 22,4 (18) n (%)
same,AE by preferred term: Anemia,QD dosing n = 22,5 (23) n (%)
same,AE by preferred term: Aspartate aminotransferase increased,QD dosing n = 22,6 (27) n (%)
same,AE by preferred term: Constipation,QD dosing n = 22,4 (18) n (%)
same,AE by preferred term: Decreased appetite,QD dosing n = 22,11 (50) n (%)
same,AE by preferred term: Diarrhea,QD dosing n = 22,2 (9) n (%)
same,AE by preferred term: Erythema,QD dosing n = 22,2 (9) n (%)
same,AE by preferred term: Erythema multiforme,QD dosing n = 22,2 (9) n (%)
same,AE by preferred term: Fatigue,QD dosing n = 22,7 (32) n (%)
same,AE by preferred term: Gamma-glutamyltransferase increased,QD dosing n = 22,2 (9) n (%)
same,AE by preferred term: Gastrointestinal inflammation,QD dosing n = 22,2 (9) n (%)
same,AE by preferred term: Headache,QD dosing n = 22,2 (9) n (%)
same,AE by preferred term: Hyperglycemia,QD dosing n = 22,9 (41) n (%)
same,AE by preferred term: Hypokalemia,QD dosing n = 22,3 (14) n (%)
same,AE by preferred term: Lymphocyte count decreased,QD dosing n = 22,4 (18) n (%)
same,AE by preferred term: Nausea,QD dosing n = 22,11 (50) n (%)
same,AE by preferred term: Neutrophil count decreased,QD dosing n = 22,2 (9) n (%)
same,AE by preferred term: Platelet count decreased,QD dosing n = 22,6 (27) n (%)
same,AE by preferred term: Pruritus,QD dosing n = 22,2 (9) n (%)
same,AE by preferred term: Pyrexia,QD dosing n = 22,4 (18) n (%)
same,AE by preferred term: Rash erythematous,QD dosing n = 22,2 (9) n (%)
same,AE by preferred term: Rash maculo-papular,QD dosing n = 22,5 (23) n (%)
same,AE by preferred term: Rash pustular,QD dosing n = 22,2 (9) n (%)
same,AE by preferred term: Stomatitis,QD dosing n = 22,14 (64) n (%)
same,AE by preferred term: Urticaria,QD dosing n = 22,3 (14) n (%)
same,AE by preferred term: Vomiting,QD dosing n = 22,5 (23) n (%)
same,AE by preferred term: Weight decreased,QD dosing n = 22,7 (32) n (%)
same,AE by preferred term: White blood cell count decreased,QD dosing n = 22,4 (18) n (%)
same,Grade ≥ 3 AE: Acute myocardial infarction,QD dosing n = 22,1 (5) n (%)
same,Grade ≥ 3 AE: Aspartate aminotransferase increased,QD dosing n = 22,1 (5) n (%)
same,Grade ≥ 3 AE: Blood creatine phosphokinase increased,QD dosing n = 22,1 (5) n (%)
same,Grade ≥ 3 AE: Decreased appetite,QD dosing n = 22,1 (5) n (%)
same,Grade ≥ 3 AE: Diarrhea,QD dosing n = 22,1 (5) n (%)
same,Grade ≥ 3 AE: Gamma-glutamyltransferase increased,QD dosing n = 22,1 (5) n (%)
same,Grade ≥ 3 AE: Gastrointestinal inflammation,QD dosing n = 22,1 (5) n (%)
same,Grade ≥ 3 AE: Genital herpes,QD dosing n = 22,1 (5) n (%)
same,Grade ≥ 3 AE: Gingivitis,QD dosing n = 22,1 (5) n (%)
same,Grade ≥ 3 AE: Jaundice cholestatic,QD dosing n = 22,1 (5) n (%)
same,Grade ≥ 3 AE: Lymphocyte count decreased,QD dosing n = 22,2 (9) n (%)
same,Grade ≥ 3 AE: Nausea,QD dosing n = 22,2 (9) n (%)
same,Grade ≥ 3 AE: Neutrophil count decreased,QD dosing n = 22,1 (5) n (%)
same,Grade ≥ 3 AE: Platelet count decreased,QD dosing n = 22,1 (5) n (%)
same,Grade ≥ 3 AE: Post herpetic neuralgia,QD dosing n = 22,1 (5) n (%)
same,Grade ≥ 3 AE: Pruritus,QD dosing n = 22,1 (5) n (%)
same,Grade ≥ 3 AE: Rash maculo-papular,QD dosing n = 22,2 (9) n (%)
same,Grade ≥ 3 AE: Rash pustular,QD dosing n = 22,1 (5) n (%)
same,Grade ≥ 3 AE: Renal impairment,QD dosing n = 22,1 (5) n (%)
same,Grade ≥ 3 AE: Sepsis,QD dosing n = 22,1 (5) n (%)
same,Grade ≥ 3 AE: Stomatitis,QD dosing n = 22,2 (9) n (%)
same,Grade ≥ 3 AE: Urticaria,QD dosing n = 22,1 (5) n (%)
same,Grade ≥ 3 AE: White blood cell count decreased,QD dosing n = 22,1 (5) n (%)
same,Patients with ≥ 1 grade 3 or higher AE,QD dosing n = 22,14 (64) n (%)
same,AEs resulting in discontinuation,QD total (n = 22),3 (14) n (%)
same,AEs resulting in dose interruption,QD total (n = 22),15 (68) n (%)
same,AEs resulting in dose reduction,QD total (n = 22),4 (18) n (%)
same,Any AE,QD total (n = 22),22 (100) n (%)
same,Any grade ≥ 3 AE,QD total (n = 22),14 (64) n (%)
same,On-study deaths,QD total (n = 22),0 n (%)
same,SAEs,QD total (n = 22),6 (27) n (%)
same,Treatment-related AE,QD total (n = 22),22 (100) n (%)
same,Treatment-related SAEs,QD total (n = 22),2 (9) n (%)
same,Treatment-related grade ≥ 3 AE,QD total (n = 22),10 (45) n (%)
same,AE alanine aminotransferase increased,QW arm,50%
same,AE aspartate aminotransferase increased,QW arm,50%
same,AE blood alkaline phosphatase increased,QW arm,67%
same,AE decreased appetite,QW arm,50%
same,AE hyperglycemia,QW arm,67%
same,AE nausea,QW arm,100%
same,AE stomatitis,QW arm,33%
same,AE weight decreased,QW arm,50%
